# Measured values: PubChem BioAssay
# Calls of active or inactive are those of the source.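 Rule for the calls, unless noted: active = viability at or below 10% of carrier control in both of two separate runs; inconclusive = viability at or below 10% in only one of the two runs; inactive = the rest.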
# Legend:
# [1] = reducers of endogenous Her2 protein level, primary screen, SKBR3 breast tumor cells, AlphaScreen, ATP viability (AID 461;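 active = Her2 level under about 52% in both replicate screens, with viability over 70% of control, limit read from the data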;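 for Her2 level: lower value means less Her2 protein in the cells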;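 for viability: percent of carrier control wells set as 100% viability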); settings: 18-24 h, measured here: SKBR3 viability, ATP luminescence, at 10 µM
# [2] = target: Receptor tyrosine-protein kinase erbB-2 (Homo sapiens) (UniProt P04626); assay: as above; settings: 18-24 h, at 10 µM, stronger effect = lower value
# Chain of Receptor tyrosine-protein kinase erbB-2 (Homo sapiens) (P04626 whole entry, looked up): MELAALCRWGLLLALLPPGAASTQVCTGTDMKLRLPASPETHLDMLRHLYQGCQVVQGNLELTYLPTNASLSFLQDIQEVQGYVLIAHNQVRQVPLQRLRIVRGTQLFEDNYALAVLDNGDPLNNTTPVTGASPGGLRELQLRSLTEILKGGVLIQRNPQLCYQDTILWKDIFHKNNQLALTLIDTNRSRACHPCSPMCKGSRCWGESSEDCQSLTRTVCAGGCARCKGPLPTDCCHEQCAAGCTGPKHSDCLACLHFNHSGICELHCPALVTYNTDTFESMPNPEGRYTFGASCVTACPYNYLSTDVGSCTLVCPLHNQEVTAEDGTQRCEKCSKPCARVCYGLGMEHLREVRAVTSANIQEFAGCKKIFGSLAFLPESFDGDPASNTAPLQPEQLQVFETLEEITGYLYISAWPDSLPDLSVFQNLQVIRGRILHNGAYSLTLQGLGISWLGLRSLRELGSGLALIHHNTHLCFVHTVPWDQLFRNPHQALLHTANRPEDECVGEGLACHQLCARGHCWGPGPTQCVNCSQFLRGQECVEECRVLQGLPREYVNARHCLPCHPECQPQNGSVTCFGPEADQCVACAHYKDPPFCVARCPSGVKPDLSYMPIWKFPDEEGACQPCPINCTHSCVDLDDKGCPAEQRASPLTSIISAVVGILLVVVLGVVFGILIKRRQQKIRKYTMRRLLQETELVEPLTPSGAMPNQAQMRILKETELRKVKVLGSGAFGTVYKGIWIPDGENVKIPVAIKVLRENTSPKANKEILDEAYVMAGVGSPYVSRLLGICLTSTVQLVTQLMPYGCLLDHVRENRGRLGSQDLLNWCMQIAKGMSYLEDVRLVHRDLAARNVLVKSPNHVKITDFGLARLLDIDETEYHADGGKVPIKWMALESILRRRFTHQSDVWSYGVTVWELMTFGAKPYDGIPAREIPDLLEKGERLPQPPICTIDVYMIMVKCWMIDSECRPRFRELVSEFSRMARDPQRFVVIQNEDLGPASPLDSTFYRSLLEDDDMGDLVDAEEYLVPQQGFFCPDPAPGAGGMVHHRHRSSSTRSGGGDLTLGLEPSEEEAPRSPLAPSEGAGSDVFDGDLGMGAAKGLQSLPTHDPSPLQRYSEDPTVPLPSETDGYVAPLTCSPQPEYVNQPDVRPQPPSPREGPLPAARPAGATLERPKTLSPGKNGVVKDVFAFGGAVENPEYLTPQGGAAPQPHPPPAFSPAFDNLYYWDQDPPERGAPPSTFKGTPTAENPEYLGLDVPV
# [3] = SK-BR-3 cell growth inhibitors, pilot screen, 24 h, human (AID 572); settings: SK-BR-3 viability, CellTiter-Glo luminescence, at 10 µM, stronger effect = lower value;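 note: compound exposure lasted between 18 and 24 h rather than exactly 24 h; 100% = carrier-treated control wells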
# [4] = HUVEC growth inhibition – cell-based, human, primary screen (AID 575;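 active = viability at or below 30% in both replicate assays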;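 note: 100% = median of untreated cell wells with 0.1% DMSO on each plate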); settings: HUVEC proliferation, CellTiter-Glo luminescence, 72 h; at 10 µM; stronger effect = lower value
# How it was run: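 system = HUVEC primary cells | amount = 1250 cells/well | buffer or medium = supplemented EBM, 2% fetal bovine serum | dosing = single-point 10 µM, DMSO 0.1% final | times = 72 h compound incubation | detection = CTG luminescence | read-out = % viability relative to median vehicle-well signal on each plate | control set = vehicle and MePR control wells | format = collagen-coated 384-well format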
# [5] = growth inhibitors of H69AR lung tumor, primary screen, human, duplicate replicates (AID 580;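 active = viability at or under a set limit in both replicates, limit being median viability minus 3 SD, cut at about 48% in these data, passing the limit was not always enough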;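 note: 100% = mean luminescence of untreated wells and 0% = no signal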); settings: H69AR lung tumor cells viability, ATP luminescence, 72 h; at 10 µM; stronger effect = lower value
# [6] = reversal of MRP1-mediated doxorubicin resistance, pilot screen, H69AR cells, doxorubicin co-treatment (AID 601;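 active = viability loss from added drug above about 55%, and viability with drug at most 40%, in both replicates, limit read from the data, passing the limit was not always enough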); settings: CellTiter-Glo, 72 h, at 10 µM; for differential viability (reversal): stronger effect = higher value
# [7] = 384-well plate pilot, post-Golgi transport modulator project, inhibition of yeast transport mutant growth (AID 636; in the data active = inhibition above about 31%); settings: absorbance 615 nm, about 18 h, stronger effect = higher value
# [8] = growth suppression of yeast trafficking mutant, preliminary HTS, modulators of trafficking downstream of Golgi apparatus project, 1536-format plate, OD 615 nm (AID 637; in the data active = inhibition above about 30%); settings: yeast transport mutant growth, absorbance 615 nm, 18 h; stronger effect = higher value
# [9] = H69AR cells + 2 uM doxorubicin, measured here: viability with 2 uM doxorubicin, stronger effect = lower value
# [10] = H69AR cells, compound alone cytotoxicity
Structure (SMILES),viability [1] [%],Her2 level [2],viability [3],viability [4],viability [5],differential viability (reversal) ([6]; H69AR cells + 2 uM doxorubicin),"viability [6, 9] [%]","viability [6, 10] [%]",inhibition [7],inhibition [8]
CCCS(=O)(=O)N1CCN(Cc2ccc(OCc3ccccc3)c(OC)c2)CC1,84.5,114% (inactive),84.5% (inactive),105% (inactive),87.8% (inactive),-5.26% (inactive),93.1,87.8,4.19% (inactive),30.2% (active)
Cc1nc2ccccc2n1CCC(=O)Nc1cccc(F)c1,88,90% (inactive),88% (inactive),93.6% (inactive),79.9% (inactive),-10.1% (inactive),90,79.9,0.38% (inactive),-5.33% (inactive)
COc1ccc(CN2CC(C(=O)NCc3ccccn3)CC2=O)cc1 (stereo not given),92.5,104% (inactive),92.5% (inactive),101% (inactive),105% (inactive),9.59% (inactive),95.1,105,-5% (inactive),-4.03% (inactive)
CNC(=O)c1c(O)c2cccc3c2n(c1=O)CC3,83.5,86% (inactive),83.5% (inactive),101% (inactive),89.5% (inactive),-5.95% (inactive),95.5,89.5,-0.13% (inactive),-4.52% (inactive)
O=C(c1ccco1)N(Cc1cc2ccccc2[nH]c1=O)C1CCCCC1,98.5,103% (inactive),98.5% (inactive),91.7% (inactive),95% (inactive),12.9% (inactive),82.1,95,0.39% (inactive),-6.35% (inactive)
COc1cccc(-n2ccnc2SCC(=O)N2CCc3ccccc32)c1,94.5,102% (inactive),94.5% (inactive),109% (inactive),102% (inactive),-5.1% (inactive),107,102,0.93% (inactive),-3.06% (inactive)
COCCOc1nc2ccccc2nc1C,126,94% (inactive),126% (inactive),88.4% (inactive),87.6% (inactive),0.7% (inactive),86.9,87.6,-3.55% (inactive),4.19% (inactive)
C/C=C(\C)c1nnc(NC(=O)C(C)C)s1,92.5,82.5% (inactive),92.5% (inactive),101% (inactive),98.7% (inactive),9.51% (inactive),89.2,98.7,-4.05% (inactive),2.79% (inactive)
Clc1ccc2nc(N3CCCCC3)[nH]c2c1,90.5,78.5% (inactive),90.5% (inactive),105% (inactive),91.9% (inactive),11.6% (inactive),80.3,91.9,-7.84% (inactive),2.79% (inactive)
O=C(NC1CCCC1)C(c1ccco1)N(Cc1ccccc1)C(=O)c1csnn1 (stereo not given),88.5,76% (inactive),88.5% (inactive),76.4% (inactive),97.5% (inactive),1.57% (inactive),95.9,97.5,-8.65% (inactive),4.44% (inactive)
Cc1ccc2nc(NCCCN3CCOCC3)c(C=NCCCN3CCOCC3)c(=O)n2c1,102,84% (inactive),102% (inactive),99.1% (inactive),81.9% (inactive),-4.68% (inactive),86.6,81.9,-0.39% (inactive),-12% (inactive)
CCCN1C2CCCC1CC(NC(=O)c1ccccc1F)C2 (stereo not given),99,96.5% (inactive),99% (inactive),94.2% (inactive),106% (inactive),19.6% (inactive),86,106,-4.93% (inactive),5.4% (inactive)
CC(C)OCCCNC(=O)c1cc2c(s1)CS(=O)(=O)C2,99,104% (inactive),99% (inactive),90.3% (inactive),94.6% (inactive),-1.46% (inactive),96.1,94.6,1.03% (inactive),-8.5% (inactive)
CCOc1ccc(NC(=O)CN(C)S(=O)(=O)c2cccs2)cc1,104,100% (inactive),104% (inactive),101% (inactive),93.9% (inactive),6.1% (inactive),87.8,93.9,-3.2% (inactive),1.45% (inactive)
CC1=C(C)[N+](=O)C2CCCCC2N1[O-] (stereo not given),89,112% (inactive),89% (inactive),104% (inactive),94.4% (inactive),9.79% (inactive),84.6,94.4,-5.97% (inactive),-9.34% (inactive)
CCOC(=O)C1CCCN(CCC(C)c2ccccc2)C1 (stereo not given),94,84.5% (inactive),94% (inactive),106% (inactive),95.7% (inactive),11.3% (inactive),84.3,95.7,-6.8% (inactive),4.1% (inactive)
